Active and inactive are the calls of the source. The calls are words filed in the database; no cut-off is given here.
What was measured:
[1] = target: T1, Lysine-specific demethylase 5A (Homo sapiens, UniProt P29375); experiment: Inhibition of human C-terminal FLAG-tagged KDM5A (1 to 1090 residues) expressed in baculovirus infected Sf9 insect cells at 1 uM using H3(1-21)K4(Me3)-GGK(Biotin)/2-OG as substrate measured after 1 hr by Alphalisa assay relative to control
Procedure, shortened: (§1)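 AlphaLISA demethylase assay in 50 mM HEPES pH 7.5, 0.1% BSA, 0.01% Tween 20 with DMSO. Enzyme and inhibitor combined, then peptide plus 2-OG (50 µM), Fe(II) (5 µM) and ascorbate (100 µM) in the added mix; 1 h at room temperature with shaking.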

[2] = target: T2, Lysine-specific demethylase 6B (Homo sapiens, UniProt O15054); experiment: Inhibition of human C-terminal FLAG-tagged KDM6B (1043 to end residues) expressed in baculovirus infected Sf9 insect cells at 50 uM using H3(21-44)-K27(Me3)-GK(Biotin)/2-OG as substrate measured after 1 hr by Alphalisa assay relative to control; procedure, shortened: as §1
T2 sequence (O15054 whole entry, the tested form may be a part): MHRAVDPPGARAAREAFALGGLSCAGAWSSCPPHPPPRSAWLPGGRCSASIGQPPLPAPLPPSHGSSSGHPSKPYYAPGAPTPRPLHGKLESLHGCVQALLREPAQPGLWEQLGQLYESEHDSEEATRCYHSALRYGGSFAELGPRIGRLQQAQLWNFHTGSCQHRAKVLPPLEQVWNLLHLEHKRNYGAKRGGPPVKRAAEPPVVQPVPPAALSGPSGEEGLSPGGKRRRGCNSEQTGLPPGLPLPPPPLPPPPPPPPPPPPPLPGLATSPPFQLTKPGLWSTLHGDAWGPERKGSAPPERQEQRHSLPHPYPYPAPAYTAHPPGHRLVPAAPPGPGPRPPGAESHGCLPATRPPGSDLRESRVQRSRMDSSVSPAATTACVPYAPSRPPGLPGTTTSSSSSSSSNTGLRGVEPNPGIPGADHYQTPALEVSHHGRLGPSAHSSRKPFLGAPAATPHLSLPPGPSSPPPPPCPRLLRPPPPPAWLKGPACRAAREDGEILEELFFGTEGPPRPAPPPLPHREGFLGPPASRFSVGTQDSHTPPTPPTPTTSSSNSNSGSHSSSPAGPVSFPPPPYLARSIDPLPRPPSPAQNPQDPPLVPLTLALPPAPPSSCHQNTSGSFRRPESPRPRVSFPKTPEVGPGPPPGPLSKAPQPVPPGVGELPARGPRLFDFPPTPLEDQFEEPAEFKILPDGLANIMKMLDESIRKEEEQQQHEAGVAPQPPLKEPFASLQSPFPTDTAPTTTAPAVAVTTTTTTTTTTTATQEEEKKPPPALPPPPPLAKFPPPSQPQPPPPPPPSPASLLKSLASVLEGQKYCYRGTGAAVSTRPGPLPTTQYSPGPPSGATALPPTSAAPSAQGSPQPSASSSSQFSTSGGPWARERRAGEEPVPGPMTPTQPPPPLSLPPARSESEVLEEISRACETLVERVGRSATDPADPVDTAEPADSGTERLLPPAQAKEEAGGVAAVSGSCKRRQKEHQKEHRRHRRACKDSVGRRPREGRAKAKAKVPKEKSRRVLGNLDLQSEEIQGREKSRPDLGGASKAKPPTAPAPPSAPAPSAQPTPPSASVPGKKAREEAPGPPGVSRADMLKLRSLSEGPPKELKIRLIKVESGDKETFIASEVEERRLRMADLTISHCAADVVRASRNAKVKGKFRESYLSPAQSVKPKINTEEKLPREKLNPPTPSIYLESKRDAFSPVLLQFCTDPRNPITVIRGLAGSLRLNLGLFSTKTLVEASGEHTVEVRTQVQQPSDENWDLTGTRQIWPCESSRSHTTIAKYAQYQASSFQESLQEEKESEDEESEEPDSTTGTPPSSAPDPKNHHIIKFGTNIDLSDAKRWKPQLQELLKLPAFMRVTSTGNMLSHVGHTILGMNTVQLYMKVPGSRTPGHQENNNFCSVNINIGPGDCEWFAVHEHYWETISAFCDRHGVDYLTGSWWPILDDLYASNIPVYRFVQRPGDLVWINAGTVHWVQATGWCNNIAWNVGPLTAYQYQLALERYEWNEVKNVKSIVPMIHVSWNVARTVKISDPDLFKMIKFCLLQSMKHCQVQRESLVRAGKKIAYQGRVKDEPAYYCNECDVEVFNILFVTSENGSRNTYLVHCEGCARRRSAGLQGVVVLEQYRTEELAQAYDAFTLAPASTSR

[3] = target: T3, Lysine-specific demethylase 2A (Homo sapiens) (UniProt Q9Y2K7); experiment: Inhibition of human N-terminal FLAG/Avi-tagged KDM2A (2 to 700 residues) expressed in baculovirus infected Sf9 insect cells at 50 uM using H3(21-44)-K36(Me2)-GK(Biotin)/2-OG as substrate measured after 1 hr by Alphalisa assay relative to control; procedure, shortened: as §1
T3 sequence (whole entry): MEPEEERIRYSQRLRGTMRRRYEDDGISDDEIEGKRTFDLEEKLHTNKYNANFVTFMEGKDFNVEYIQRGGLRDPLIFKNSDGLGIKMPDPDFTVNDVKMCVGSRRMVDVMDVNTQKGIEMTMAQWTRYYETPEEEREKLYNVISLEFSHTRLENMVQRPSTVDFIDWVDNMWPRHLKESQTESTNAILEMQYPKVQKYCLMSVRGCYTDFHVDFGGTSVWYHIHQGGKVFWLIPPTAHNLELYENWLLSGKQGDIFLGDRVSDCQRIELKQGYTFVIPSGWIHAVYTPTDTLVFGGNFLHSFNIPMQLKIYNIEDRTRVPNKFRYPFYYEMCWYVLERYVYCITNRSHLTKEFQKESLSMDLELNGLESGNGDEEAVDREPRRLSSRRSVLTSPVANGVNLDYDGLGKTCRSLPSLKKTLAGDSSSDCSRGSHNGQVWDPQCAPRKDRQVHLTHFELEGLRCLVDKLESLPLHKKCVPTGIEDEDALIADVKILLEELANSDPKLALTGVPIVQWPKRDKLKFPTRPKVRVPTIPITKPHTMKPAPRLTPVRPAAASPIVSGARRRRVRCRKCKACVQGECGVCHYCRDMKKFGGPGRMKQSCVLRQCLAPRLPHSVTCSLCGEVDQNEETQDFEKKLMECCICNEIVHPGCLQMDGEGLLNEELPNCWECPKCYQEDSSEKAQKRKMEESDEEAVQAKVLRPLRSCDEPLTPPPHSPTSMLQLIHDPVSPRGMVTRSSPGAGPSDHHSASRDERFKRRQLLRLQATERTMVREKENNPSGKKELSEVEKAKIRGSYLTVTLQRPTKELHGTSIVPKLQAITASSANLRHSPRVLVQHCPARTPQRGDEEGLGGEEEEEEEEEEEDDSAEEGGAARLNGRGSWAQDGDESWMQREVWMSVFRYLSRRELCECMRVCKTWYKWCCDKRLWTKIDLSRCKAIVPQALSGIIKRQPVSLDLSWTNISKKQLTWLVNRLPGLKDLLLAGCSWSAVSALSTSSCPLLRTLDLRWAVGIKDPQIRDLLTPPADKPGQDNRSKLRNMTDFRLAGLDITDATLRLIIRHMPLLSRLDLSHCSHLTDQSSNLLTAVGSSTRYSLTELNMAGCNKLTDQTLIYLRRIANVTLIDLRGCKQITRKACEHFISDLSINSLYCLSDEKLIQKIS

[4] = target: T1, Lysine-specific demethylase 5A; experiment: Inhibition of human C-terminal FLAG-tagged KDM5A (1 to 1090 residues) expressed in baculovirus infected Sf9 insect cells at 25 uM using H3(1-21)K4(Me3)-GGK(Biotin)/2-OG as substrate measured after 1 hr by Alphalisa assay relative to control; procedure, shortened: as §1
[5] = target: T1, Lysine-specific demethylase 5A; experiment: Inhibition of human C-terminal FLAG-tagged KDM5A (1 to 1090 residues) expressed in baculovirus infected Sf9 insect cells using H3(1-21)K4(Me3)-GGK(Biotin)/2-OG as substrate measured after 1 hr by Alphalisa assay; procedure, shortened: as §1
[6] = system: A549; experiment: Inhibition of KDM6 in human A549 cells assessed as increase in […] levels up to 25 uM after 48 hrs by Western blot analysis; assay type: cell-based
Procedure, shortened: (§2)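 A549 cells (5 × 10^5 per 2 mL well, RPMI1640 with 10% heat-inactivated FBS) exposed 48 h to compounds at 1, 5 or 25 µM. SDS lysates normalised by BCA, separated on 5-20% SDS-PAGE, blotted to PVDF, blocked in 5% milk/TBS-T, probed for H3K4me3, H3K9me3, H3K27me3 and total H3, detected by HRP chemiluminescence.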

[7] = system: MDA-MB-231; experiment: Growth inhibition of human MDA-MB-231 cells at 50 uM after 72 hrs by Alamar blue staining based fluorescence assay; assay type: functional, cell-based
Procedure, shortened: (§3)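 A549 or MDA-MB-231 cells seeded at 2 × 10^3 per well, left 24 h at 37 °C, then given compounds in medium for 72 h at 37 °C, 5% CO2. AlamarBlue added for a further 3 h at 37 °C; fluorescence read at ex 540/em 590 nm and % growth calculated from it. A549 in RPMI1640/10% FBS; MDA-MB-231 in L-15 with 2 mM glutamine/10% FBS.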

[8] = system: A549; experiment: Growth inhibition of human A549 cells after 72 hrs by Alamar blue staining based fluorescence assay; assay type: functional; details: A549, 72 h; procedure, shortened: as §3
[9] = target: T1, Lysine-specific demethylase 5A; experiment: Inhibition of KDM5A in human A549 cells assessed as increase in H3K4me3 levels after 48 hrs by Western blot analysis; assay type: cell-based; procedure, shortened: as §2
[10] = target: Histone lysine demethylase PHF8 (Homo sapiens, UniProt Q9UPP1); experiment: Inhibition of human N-terminal FLAG-tagged KDM7B (2 to 525 residues) expressed in baculovirus infected Sf9 insect cells at 25 uM using H3(1-21)K9(Me2)-GGK(Biotin)/2-OG as substrate measured after 1 hr by Alphalisa assay relative to control; procedure, shortened: as §1
Histone lysine demethylase PHF8, sequence (Q9UPP1 whole entry, the tested form may be a part): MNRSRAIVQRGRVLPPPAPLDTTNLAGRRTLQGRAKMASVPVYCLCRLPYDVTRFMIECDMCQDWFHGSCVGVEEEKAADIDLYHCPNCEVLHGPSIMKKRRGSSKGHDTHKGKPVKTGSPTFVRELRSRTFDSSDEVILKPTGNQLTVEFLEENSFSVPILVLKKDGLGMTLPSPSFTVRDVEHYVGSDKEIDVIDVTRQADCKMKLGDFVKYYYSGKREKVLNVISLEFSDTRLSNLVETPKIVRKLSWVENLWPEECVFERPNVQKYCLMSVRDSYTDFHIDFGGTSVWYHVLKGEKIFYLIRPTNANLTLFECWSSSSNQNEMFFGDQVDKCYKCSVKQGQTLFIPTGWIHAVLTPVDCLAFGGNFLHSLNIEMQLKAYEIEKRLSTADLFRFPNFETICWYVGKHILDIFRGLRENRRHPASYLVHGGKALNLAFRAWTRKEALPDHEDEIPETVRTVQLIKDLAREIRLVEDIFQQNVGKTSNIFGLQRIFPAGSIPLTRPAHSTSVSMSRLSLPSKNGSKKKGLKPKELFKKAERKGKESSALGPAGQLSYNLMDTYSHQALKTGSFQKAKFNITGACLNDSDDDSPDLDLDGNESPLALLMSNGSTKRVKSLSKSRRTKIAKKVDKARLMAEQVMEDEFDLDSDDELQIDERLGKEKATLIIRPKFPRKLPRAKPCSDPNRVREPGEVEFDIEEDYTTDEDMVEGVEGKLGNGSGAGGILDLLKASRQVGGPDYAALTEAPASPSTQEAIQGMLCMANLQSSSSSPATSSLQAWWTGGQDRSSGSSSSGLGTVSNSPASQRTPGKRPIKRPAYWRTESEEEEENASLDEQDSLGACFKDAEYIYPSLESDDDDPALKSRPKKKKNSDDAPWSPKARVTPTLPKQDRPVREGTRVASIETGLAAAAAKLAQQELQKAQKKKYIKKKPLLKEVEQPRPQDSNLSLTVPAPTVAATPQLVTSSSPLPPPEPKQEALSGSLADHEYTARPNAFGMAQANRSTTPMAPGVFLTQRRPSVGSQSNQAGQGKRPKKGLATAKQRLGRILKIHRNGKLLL

[11] = system: A549; experiment: Growth inhibition of human A549 cells at 50 uM after 72 hrs by Alamar blue staining based fluorescence assay; assay type: functional, cell-based; procedure, shortened: as §3
[12] = target: T2, Lysine-specific demethylase 6B; experiment: Inhibition of human C-terminal FLAG-tagged KDM6B (1043 to end residues) expressed in baculovirus infected Sf9 insect cells using H3(21-44)-K27(Me3)-GK(Biotin)/2-OG as substrate measured after 1 hr by Alphalisa assay; procedure, shortened: as §1

T1 sequence (P29375 whole entry, the tested form may be a part): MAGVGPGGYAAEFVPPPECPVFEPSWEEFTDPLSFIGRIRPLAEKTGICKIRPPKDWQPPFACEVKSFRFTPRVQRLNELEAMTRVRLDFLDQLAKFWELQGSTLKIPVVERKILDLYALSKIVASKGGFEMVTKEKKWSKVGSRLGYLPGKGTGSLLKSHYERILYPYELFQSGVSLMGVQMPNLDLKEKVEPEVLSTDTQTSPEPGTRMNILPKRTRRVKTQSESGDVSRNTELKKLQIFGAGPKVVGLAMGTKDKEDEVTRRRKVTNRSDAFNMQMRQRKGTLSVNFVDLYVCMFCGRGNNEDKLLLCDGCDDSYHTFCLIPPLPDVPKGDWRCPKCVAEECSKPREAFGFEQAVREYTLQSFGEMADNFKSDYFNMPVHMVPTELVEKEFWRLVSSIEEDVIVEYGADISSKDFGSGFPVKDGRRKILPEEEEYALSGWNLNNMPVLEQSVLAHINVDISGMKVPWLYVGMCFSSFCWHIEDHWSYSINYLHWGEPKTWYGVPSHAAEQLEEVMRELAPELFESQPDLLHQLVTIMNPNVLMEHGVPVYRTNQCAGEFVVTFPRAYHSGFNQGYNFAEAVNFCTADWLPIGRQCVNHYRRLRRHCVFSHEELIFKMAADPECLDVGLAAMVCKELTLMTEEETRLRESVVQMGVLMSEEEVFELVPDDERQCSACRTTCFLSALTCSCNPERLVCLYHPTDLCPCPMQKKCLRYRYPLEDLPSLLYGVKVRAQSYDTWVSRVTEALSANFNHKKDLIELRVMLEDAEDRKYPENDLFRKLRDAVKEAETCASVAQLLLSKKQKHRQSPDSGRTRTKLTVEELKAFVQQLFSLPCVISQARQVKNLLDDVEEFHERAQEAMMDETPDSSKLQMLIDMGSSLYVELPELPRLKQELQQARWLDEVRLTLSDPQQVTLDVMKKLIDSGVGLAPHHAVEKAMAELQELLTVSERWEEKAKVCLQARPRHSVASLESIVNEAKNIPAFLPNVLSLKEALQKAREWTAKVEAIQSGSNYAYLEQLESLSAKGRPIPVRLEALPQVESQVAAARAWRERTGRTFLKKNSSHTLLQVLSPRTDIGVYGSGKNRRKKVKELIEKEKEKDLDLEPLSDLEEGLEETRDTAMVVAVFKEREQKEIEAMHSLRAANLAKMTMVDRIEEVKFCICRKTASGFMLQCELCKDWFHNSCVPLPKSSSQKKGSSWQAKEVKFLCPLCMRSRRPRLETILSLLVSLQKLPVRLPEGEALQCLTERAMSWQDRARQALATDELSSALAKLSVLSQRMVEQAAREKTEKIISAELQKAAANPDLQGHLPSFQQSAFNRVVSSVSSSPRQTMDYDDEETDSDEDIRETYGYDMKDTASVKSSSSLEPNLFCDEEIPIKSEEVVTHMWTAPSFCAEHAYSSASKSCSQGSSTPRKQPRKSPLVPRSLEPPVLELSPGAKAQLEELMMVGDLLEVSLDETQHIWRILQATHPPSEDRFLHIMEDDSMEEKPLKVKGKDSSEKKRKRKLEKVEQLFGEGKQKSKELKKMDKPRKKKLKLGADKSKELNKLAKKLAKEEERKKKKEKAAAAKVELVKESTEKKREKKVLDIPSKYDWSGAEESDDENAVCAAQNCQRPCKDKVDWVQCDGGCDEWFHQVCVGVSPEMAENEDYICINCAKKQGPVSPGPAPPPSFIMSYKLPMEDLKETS

inhibition [1] [%] | inhibition [2] [%] | inhibition [3] [%] | inhibition [4] [%] | IC50 [5] [µM] | GI50 [8] [µM] | inhibition [9] | inhibition [10] [%] | IC50 [12] [µM] | Structure (SMILES) | inhibition [6] | growth inhibition (GI) [7] | growth inhibition (GI) [11]
30.8 | 17.8 | 51.7 | 89.9 | 2.7 |  |  |  |  | CCCCCN(C)CCCCC(=O)N(O)CCC(=O)O |  |  | 
 | 22.7 | 38.4 |  | 0.00437 | 29.6 | Dose-dependent effect | 11.8 |  | CCCCCCN(C)CCc1ccc(-c2[nH]c3c(C#N)cnn3c(=O)c2C(C)C)cc1 | inactive | Active | Active
68.9 |  | 25.7 | 100 |  | > 50 | Dose-dependent effect |  | 14.3 | CC(C)c1c(-c2ccccc2)[nH]c2c(C#N)cnn2c1=O |  | Active | inactive
97.9 | 29.1 | 13.4 |  | 0.0227 | 40 | Dose-dependent effect | 12.1 | > 50 | CCCCCCN(C)Cc1ccc(-c2[nH]c3c(C#N)cnn3c(=O)c2C(C)C)cc1 | inactive | Active | Active

— ChEMBL document CHEMBL4422684, “Identification of novel lysine demethylase 5-selective inhibitors by inhibitor-based fragment merging strategy” (Bioorg Med Chem, 2019)
